22 compounds from ChEMBL document CHEMBL1139884, “Structure-based design, synthesis, and A-site rRNA cocrystal complexes of functionally novel aminoglycoside antibiotics: C2" ether analogues of paromomycin” (2007) can be followed below.

≈ marks a conversion by molar mass, not a printed value.

Test [1] relates to Escherichia coli. Briefly: Antimicrobial activity against Escherichia coli ATCC 25922 after 20 to 24 hrs. It counts as functional. An outline of the steps:
(§1)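 Broth microdilution in duplicate; compound in 2.5% DMSO in water, overnight culture added to a final inoculum of about 10^2-10^3 CFU/well. Growth read as A595 after 20-24 h at 37°C, relative to a no-compound well. MIC reported as a range: complete inhibition at the higher concentration, viable cells at the lower. Ampicillin and tetracycline are the positive controls.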

In test [2] the test system is Staphylococcus aureus. Kind of test: Antimicrobial activity against Staphylococcus aureus ATCC 13709 after 20 to 24 hrs. The class given is functional. In outline: as §1

A word on the MIC: it is the lowest concentration found to suppress growth.

On to `NC[C@@H]1O[C@H](O[C@H]2[C@@H](OCCNCCCCc3ccccc3)[C@H](O[C@@H]3[C@@H](O)[C@H](N)C[C@H](N)[C@H]3O[C@H]3O[C@H](CO)[C@@H](O)[C@H](O)[C@H]3N)O[C@@H]2CO)[C@H](N)[C@@H](O)[C@@H]1O`, for which the MIC in test [1] is 10 µg/mL (≈ 12.6 µM); in test [2] it was 3 µg/mL (≈ 3.79 µM).

As to `NC[C@@H]1O[C@H](O[C@H]2[C@@H](OCCNCc3ccc(N)nc3)[C@H](O[C@@H]3[C@@H](O)[C@H](N)C[C@H](N)[C@H]3O[C@H]3O[C@H](CO)[C@@H](O)[C@H](O)[C@H]3N)O[C@@H]2CO)[C@H](N)[C@@H](O)[C@@H]1O`, the MIC stood at 3 µg/mL (≈ 3.92 µM) in test [1] and 0.3 µg/mL (≈ 0.392 µM) in test [2].

In the case of `NC[C@@H]1O[C@H](O[C@H]2[C@@H](OCCNc3cnc4ccccc4c3)[C@H](O[C@@H]3[C@@H](O)[C@H](N)C[C@H](N)[C@H]3O[C@H]3O[C@H](CO)[C@@H](O)[C@H](O)[C@H]3N)O[C@@H]2CO)[C@H](N)[C@@H](O)[C@@H]1O`, the MIC in test [1] is 12 µg/mL (≈ 15.3 µM); in test [2], 1 µg/mL (≈ 1.27 µM).

Turning to `NC[C@@H]1O[C@H](O[C@H]2[C@@H](OCCNC3C4CC5CC3CC(C4)C5O)[C@H](O[C@@H]3[C@@H](O)[C@H](N)C[C@H](N)[C@H]3O[C@H]3O[C@H](CO)[C@@H](O)[C@H](O)[C@H]3N)O[C@@H]2CO)[C@H](N)[C@@H](O)[C@@H]1O` (some centres undefined), the MIC in test [1] stood at 20 µg/mL (≈ 24.7 µM); in test [2], 1 µg/mL (≈ 1.24 µM).

On to `NC[C@@H]1O[C@H](O[C@H]2[C@@H](OCCN(CCCc3ccccc3)CCc3ccccc3)[C@H](O[C@H]3C(O[C@H]4O[C@H](CO)[C@@H](O)[C@H](O)[C@H]4N)[C@@H](N)C[C@@H](N)[C@@H]3O)O[C@@H]2CO)[C@H](N)[C@@H](O)[C@@H]1O` (some centres undefined), for which the results for the MIC in test [1] and in test [2] were 10 µg/mL (≈ 11.4 µM) and 0.6 µg/mL (≈ 0.681 µM), respectively.

Regarding `NC[C@@H]1O[C@H](O[C@H]2[C@@H](OCCNCCc3ccc(C(F)(F)F)cc3)[C@H](O[C@@H]3[C@@H](O)[C@H](N)C[C@H](N)[C@H]3O[C@H]3O[C@H](CO)[C@@H](O)[C@H](O)[C@H]3N)O[C@@H]2CO)[C@H](N)[C@@H](O)[C@@H]1O`, the MIC was 5 µg/mL (≈ 6.02 µM) in test [1] and 0.6 µg/mL (≈ 0.722 µM) in test [2].

On to `NC[C@@H]1O[C@H](O[C@H]2[C@@H](OCCNc3ccccc3)[C@H](O[C@@H]3[C@@H](O)[C@H](N)C[C@H](N)[C@H]3O[C@H]3O[C@H](CO)[C@@H](O)[C@H](O)[C@H]3N)O[C@@H]2CO)[C@H](N)[C@@H](O)[C@@H]1O`, for which the values for the minimal inhibitory concentration (MIC) in test [1] and in test [2] were 50 µg/mL (≈ 68 µM) and 6 µg/mL (≈ 8.17 µM), respectively.

`NC[C@@H]1O[C@H](O[C@H]2[C@@H](OCCO)[C@H](O[C@@H]3[C@@H](O)[C@H](N)C[C@H](N)[C@H]3O[C@H]3O[C@H](CO)[C@@H](O)[C@H](O)[C@H]3N)O[C@@H]2CO)[C@H](N)[C@@H](O)[C@@H]1O`: the MIC in test [1] and in test [2] was 12 µg/mL (≈ 18.2 µM) in each case.

On to `NCCNCCO[C@H]1[C@H](O[C@@H]2[C@@H](O)[C@H](N)C[C@H](N)[C@H]2O[C@H]2O[C@H](CO)[C@@H](O)[C@H](O)[C@H]2N)O[C@H](CO)[C@H]1O[C@H]1O[C@@H](CN)[C@@H](O)[C@H](O)[C@H]1N`, for which the MIC stood at 6 µg/mL (≈ 8.55 µM) in test [1] and 2 µg/mL (≈ 2.85 µM) in test [2].

Consider `NC[C@@H]1O[C@H](O[C@H]2[C@@H](OCCc3ccccc3)[C@H](O[C@@H]3[C@@H](O)[C@H](N)C[C@H](N)[C@H]3O[C@H]3O[C@H](CO)[C@@H](O)[C@H](O)[C@H]3N)O[C@@H]2CO)[C@H](N)[C@@H](O)[C@@H]1O`, for which the results for the MIC in test [1] and in test [2] were over 50 µg/mL and 6 µg/mL (≈ 8.34 µM), respectively.

With `NC[C@@H]1O[C@H](O[C@H]2[C@@H](OCC(O)c3ccccc3)[C@H](O[C@@H]3[C@@H](O)[C@H](N)C[C@H](N)[C@H]3O[C@H]3O[C@H](CO)[C@@H](O)[C@H](O)[C@H]3N)O[C@@H]2CO)[C@H](N)[C@@H](O)[C@@H]1O` (some centres undefined), the MIC in test [1] was found to be 25 µg/mL (≈ 34 µM); in test [2], 3 µg/mL (≈ 4.08 µM).

Regarding `NC[C@@H]1O[C@H](O[C@H]2[C@@H](OCCNC3CCCc4ccccc43)[C@H](O[C@@H]3[C@@H](O)[C@H](N)C[C@H](N)[C@H]3O[C@H]3O[C@H](CO)[C@@H](O)[C@H](O)[C@H]3N)O[C@@H]2CO)[C@H](N)[C@@H](O)[C@@H]1O` (some centres undefined), the minimum inhibitory concentration (MIC) was over 10 µg/mL in test [1] and 1.25 µg/mL (≈ 1.58 µM) in test [2].

In the case of `CC(C)(C)CCNCCO[C@H]1[C@H](O[C@@H]2[C@@H](O)[C@H](N)C[C@H](N)[C@H]2O[C@H]2O[C@H](CO)[C@@H](O)[C@H](O)[C@H]2N)O[C@H](CO)[C@H]1O[C@H]1O[C@@H](CN)[C@@H](O)[C@H](O)[C@H]1N`, the figures for the MIC in test [1] and in test [2] were 10 µg/mL (≈ 13.5 µM) and 0.6 µg/mL (≈ 0.808 µM), respectively.

As for `COc1ccc(CCNCCO[C@H]2[C@H](O[C@@H]3[C@@H](O)[C@H](N)C[C@H](N)[C@H]3O[C@H]3O[C@H](CO)[C@@H](O)[C@H](O)[C@H]3N)O[C@H](CO)[C@H]2O[C@H]2O[C@@H](CN)[C@@H](O)[C@H](O)[C@H]2N)cc1`, the MIC in test [1] is 5 µg/mL (≈ 6.31 µM); in test [2] it was under 0.6 µg/mL.

`NC[C@@H]1O[C@H](O[C@H]2[C@@H](OCCNCCC3CC4CCC3C4)[C@H](O[C@@H]3[C@@H](O)[C@H](N)C[C@H](N)[C@H]3O[C@H]3O[C@H](CO)[C@@H](O)[C@H](O)[C@H]3N)O[C@@H]2CO)[C@H](N)[C@@H](O)[C@@H]1O` (some centres undefined): the MIC in test [1] is over 10 µg/mL; in test [2] it was 5 µg/mL (≈ 6.4 µM).

As to `NC[C@@H]1O[C@H](O[C@H]2[C@@H](OCCNCCc3cc(C(F)(F)F)cc(C(F)(F)F)c3)[C@H](O[C@@H]3[C@@H](O)[C@H](N)C[C@H](N)[C@H]3O[C@H]3O[C@H](CO)[C@@H](O)[C@H](O)[C@H]3N)O[C@@H]2CO)[C@H](N)[C@@H](O)[C@@H]1O`, the MIC in test [1] is over 10 µg/mL; in test [2], 2.5 µg/mL (≈ 2.78 µM).

In the case of `NC[C@@H]1O[C@H](O[C@H]2[C@@H](OCCNC3CCCCC3)[C@H](O[C@@H]3[C@@H](O)[C@H](N)C[C@H](N)[C@H]3O[C@H]3O[C@H](CO)[C@@H](O)[C@H](O)[C@H]3N)O[C@@H]2CO)[C@H](N)[C@@H](O)[C@@H]1O`, the minimal inhibitory concentration (MIC) in test [1] and in test [2] was 3 µg/mL (≈ 4.05 µM) in each case.

For `NC[C@@H]1O[C@H](O[C@H]2[C@@H](OCCNCCCc3ccccc3)[C@H](O[C@@H]3[C@@H](O)[C@H](N)C[C@H](N)[C@H]3O[C@H]3O[C@H](CO)[C@@H](O)[C@H](O)[C@H]3N)O[C@@H]2CO)[C@H](N)[C@@H](O)[C@@H]1O`, the MIC stood at 3 µg/mL (≈ 3.86 µM) in test [1] and 0.6 µg/mL (≈ 0.772 µM) in test [2].

As to `NCCCNCCO[C@H]1[C@H](O[C@@H]2[C@@H](O)[C@H](N)C[C@H](N)[C@H]2O[C@H]2O[C@H](CO)[C@@H](O)[C@H](O)[C@H]2N)O[C@H](CO)[C@H]1O[C@H]1O[C@@H](CN)[C@@H](O)[C@H](O)[C@H]1N`, the figures for the MIC in test [1] and in test [2] were 25 µg/mL (≈ 34.9 µM) and 3 µg/mL (≈ 4.19 µM), respectively.

In the case of `NC[C@@H]1O[C@H](O[C@H]2[C@@H](OCCOCCCc3ccccc3)[C@H](O[C@@H]3[C@@H](O)[C@H](N)C[C@H](N)[C@H]3O[C@H]3O[C@H](CO)[C@@H](O)[C@H](O)[C@H]3N)O[C@@H]2CO)[C@H](N)[C@@H](O)[C@@H]1O`, the MIC came to 20 µg/mL (≈ 25.7 µM) in test [1] and 5 µg/mL (≈ 6.43 µM) in test [2].

Take `CC(=O)N(CCO[C@H]1[C@H](O[C@@H]2[C@@H](O)[C@H](N)C[C@H](N)[C@H]2O[C@H]2O[C@H](CO)[C@@H](O)[C@H](O)[C@H]2N)O[C@H](CO)[C@H]1O[C@H]1O[C@@H](CN)[C@@H](O)[C@H](O)[C@H]1N)CCc1ccccc1`: the MIC in test [1] was determined as 10 µg/mL (≈ 12.4 µM); in test [2], 1 µg/mL (≈ 1.24 µM).

Consider `CCCCCCCCN(CCCCCCCC)CCO[C@H]1[C@H](O[C@H]2C(O[C@H]3O[C@H](CO)[C@@H](O)[C@H](O)[C@H]3N)[C@@H](N)C[C@@H](N)[C@@H]2O)O[C@H](CO)[C@H]1O[C@H]1O[C@@H](CN)[C@@H](O)[C@H](O)[C@H]1N` (some centres undefined), for which the figures for the minimal inhibitory concentration (MIC) in test [1] and in test [2] were 5 µg/mL (≈ 5.66 µM) and 1.2 µg/mL (≈ 1.36 µM), respectively.
